ChEMBL document CHEMBL1122647 (J Med Chem, 1984)

Key:
Mus musculus [1] = assay: In vivo antitumor activity was evaluated against L1210 leukemia implanted mice by measuring 7-day weight change after intraperitoneal administration of compound at 2 mg/kg; type: functional
Outline: (§1)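 Groups of five male B6D2F1J mice were inoculated ip with 10^5 L1210 cells on day 0. Starting day 1, drug in sterile water was given ip bid on days 1-4 and 7-10, with a single double-dose injection on days 5 and 6. Percent body-weight change was recorded at day 7, along with survival range, median T/C and ILS.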

L1210 = assay: Compound was evaluated for its cytotoxicity against the L1210 murine leukemia cell culture; type: functional; settings: Mus musculus, read-out: ID50 (the source's name)
Mus musculus [2] = assay: In vivo antitumor activity was evaluated against L1210 leukemia implanted mice by measuring number of survival days after intraperitoneal administration of compound at 2 mg/kg; at a range of 16-20; type: functional
Outline: (§2)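 Male B6D2F1J mice, five per group, were implanted ip with 10^5 L1210 cells on day 0. Treatment began on day 1. Drug was given ip in sterile water, twice daily on days 1-4 and 7-10, and as a single double-dose injection on days 5 and 6. Survival was recorded in days (range, and median treated/control), with % ILS derived from it. Body-weight change at 7 days was also recorded.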

Mus musculus [3] = assay: In vivo antitumor activity was evaluated against L1210 leukemia implanted mice by measuring 7-day weight change after intraperitoneal administration of compound at 0.5 mg/kg; type: functional; outline: as §1
Mus musculus [4] = assay: In vivo antitumor activity was evaluated against L1210 leukemia implanted mice by measuring T/C median after intraperitoneal administration of compound at 2 mg/kg; T/C median=19/8; type: functional; outline: as §2
Mus musculus [5] = assay: In vivo antitumor activity was evaluated against L1210 leukemia implanted mice by measuring percent increase in life span after intraperitoneal administration of compound at 0.5 mg/kg; type: functional; outline: as §2
Mus musculus [6] = assay: In vivo antitumor activity was evaluated against L1210 leukemia implanted mice by measuring percent increase in life span after intraperitoneal administration of compound at 2 mg/kg; type: functional; outline: as §2
Mus musculus [7] = assay: In vivo antitumor activity was evaluated against L1210 leukemia implanted mice by measuring number of survival days after intraperitoneal administration of compound at 1 mg/kg; at a range of 13-17; type: functional; outline: as §2
Mus musculus [8] = assay: In vivo antitumor activity was evaluated against L1210 leukemia implanted mice by measuring 7-day weight change after intraperitoneal administration of compound at 1 mg/kg; type: functional; outline: as §1
[9] = target: T1, Dihydrofolate reductase (Mus musculus) (UniProt P00375)
T1 sequence (whole entry): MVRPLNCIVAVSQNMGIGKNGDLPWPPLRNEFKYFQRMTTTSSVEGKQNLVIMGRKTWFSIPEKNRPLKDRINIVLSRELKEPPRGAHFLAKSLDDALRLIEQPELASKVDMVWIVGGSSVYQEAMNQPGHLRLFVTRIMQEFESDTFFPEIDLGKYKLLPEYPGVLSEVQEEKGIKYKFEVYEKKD

Mus musculus [10] = assay: In vivo antitumor activity was evaluated against L1210 leukemia implanted mice by measuring T/C median after intraperitoneal administration of compound at 1 mg/kg; T/C median=16/8; type: functional; outline: as §2
Mus musculus [11] = assay: In vivo antitumor activity was evaluated against L1210 leukemia implanted mice by measuring percent increase in life span after intraperitoneal administration of compound at 1 mg/kg; type: functional; outline: as §2
Mus musculus [12] = assay: In vivo antitumor activity was evaluated against L1210 leukemia implanted mice by measuring T/C median after intraperitoneal administration of compound at 0.5 mg/kg; T/C median=15/8; type: functional; outline: as §2
Mus musculus [13] = assay: In vivo antitumor activity was evaluated against L1210 leukemia implanted mice by measuring number of survival days after intraperitoneal administration of compound at 0.5 mg/kg; at a range of 13-16; type: functional; outline: as §2
Mus musculus [14] = assay: In vivo antitumor activity was evaluated against L1210 leukemia implanted mice by measuring 7-day weight change after intraperitoneal administration of compound at 0.24 mg/kg; type: functional; outline: as §1
Mus musculus [15] = assay: In vivo antitumor activity was evaluated against L1210 leukemia implanted mice by measuring number of survival days after intraperitoneal administration of compound at 0.12 mg/kg at a range of 12-15; type: functional
Outline: (§3)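 Male B6D2F1J mice, five per group, were inoculated ip with 10^5 L1210 cells on day 0. Treatment began on day 1, given ip in sterile water twice daily on days 1-4 and 7-10, with a single double-dose injection on each of days 5 and 6. Read-outs were percent body weight change over 7 days, survival range in days, treated/control median survival, and percent increase in life span.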

Mus musculus [16] = assay: In vivo antitumor activity was evaluated against L1210 leukemia implanted mice by measuring number of survival days after intraperitoneal administration of compound at 0.24 mg/kg at a range of 12-20; type: functional; outline: as §2
Mus musculus [17] = assay: In vivo antitumor activity was evaluated against L1210 leukemia implanted mice by measuring percent increase in life span after intraperitoneal administration of compound at 0.24 mg/kg; type: functional; outline: as §2
Mus musculus [18] = assay: In vivo antitumor activity was evaluated against L1210 leukemia implanted mice by measuring 7-day weight change after intraperitoneal administration of compound at 0.06 mg/kg; type: functional; outline: as §1
Mus musculus [19] = assay: In vivo antitumor activity was evaluated against L1210 leukemia implanted mice by measuring 7-day weight change after intraperitoneal administration of compound at 0.12 mg/kg; type: functional; outline: as §3
Mus musculus [20] = assay: In vivo antitumor activity was evaluated against L1210 leukemia implanted mice by measuring percent increase in life span after intraperitoneal administration of compound at 0.06 mg/kg; type: functional; outline: as §2
Mus musculus [21] = assay: In vivo antitumor activity was evaluated against L1210 leukemia implanted mice by measuring T/C median after intraperitoneal administration of compound at 0.24 mg/kg; T/C median=19/8; type: functional; outline: as §2
Mus musculus [22] = assay: In vivo antitumor activity was evaluated against L1210 leukemia implanted mice by measuring T/C median after intraperitoneal administration of compound at 0.12 mg/kg; T/C median=14/8; type: functional; outline: as §3
Mus musculus [23] = assay: In vivo antitumor activity was evaluated against L1210 leukemia implanted mice by measuring percent increase in life span after intraperitoneal administration of compound at 0.12 mg/kg; type: functional; outline: as §3
Mus musculus [24] = assay: In vivo antitumor activity was evaluated against L1210 leukemia implanted mice by measuring number of survival days after intraperitoneal administration of compound at 0.06 mg/kg at a range of 11-13; type: functional; outline: as §2
Mus musculus [25] = assay: In vivo antitumor activity was evaluated against L1210 leukemia implanted mice by measuring 7-day weight change after intraperitoneal administration of compound at 8 mg/kg; type: functional; outline: as §1
Mus musculus [26] = assay: In vivo antitumor activity was evaluated against L1210 leukemia implanted mice by measuring number of survival days after intraperitoneal administration of compound at 12 mg/kg; at a range of 13-15
Mus musculus [27] = assay: In vivo antitumor activity was evaluated against L1210 leukemia implanted mice by measuring percent increase in life span after intraperitoneal administration of compound at 8 mg/kg; type: functional; outline: as §2
Mus musculus [28] = assay: In vivo antitumor activity was evaluated against L1210 leukemia implanted mice by measuring T/C median after intraperitoneal administration of compound at 12 mg/kg; T/C median=13/8; type: functional; outline: as §2
Mus musculus [29] = assay: In vivo antitumor activity was evaluated against L1210 leukemia implanted mice by measuring percent increase in life span after intraperitoneal administration of compound at 16 mg/kg; type: functional; outline: as §2
Mus musculus [30] = assay: In vivo antitumor activity was evaluated against L1210 leukemia implanted mice by measuring percent increase in life span after intraperitoneal administration of compound at 12 mg/kg; type: functional; outline: as §2
Mus musculus [31] = assay: In vivo antitumor activity was evaluated against L1210 leukemia implanted mice by measuring 7-day weight change after intraperitoneal administration of compound at 12 mg/kg; type: functional; outline: as §1
Mus musculus [32] = assay: In vivo antitumor activity was evaluated against L1210 leukemia implanted mice by measuring T/C median after intraperitoneal administration of compound at 8 mg/kg; T/C median=13/8; type: functional; outline: as §2
Mus musculus [33] = assay: In vivo antitumor activity was evaluated against L1210 leukemia implanted mice by measuring number of survival days after intraperitoneal administration of compound at 8 mg/kg; at a range of 12-15; type: functional; outline: as §2
Mus musculus [34] = assay: In vivo antitumor activity was evaluated against L1210 leukemia implanted mice by measuring 7-day weight change after intraperitoneal administration of compound at 16 mg/kg; type: functional; outline: as §1
Mus musculus [35] = assay: In vivo antitumor activity was evaluated against L1210 leukemia implanted mice by measuring number of survival days after intraperitoneal administration of compound at 16 mg/kg; at a range of 15-17; type: functional; outline: as §2
Mus musculus [36] = assay: In vivo antitumor activity was evaluated against L1210 leukemia implanted mice by measuring T/C median after intraperitoneal administration of compound at 16 mg/kg; T/C median=15/8; type: functional; outline: as §2

Nc1nc(N)c2nc(CNc3ccc(C(=O)NC(CCS(=O)(=O)O)C(=O)O)cc3)cnc2n1 (stereo unspecified)
Activity (Mus musculus [1]): -8%
IC50 (L1210): 31 nM
Survival days (Mus musculus [2]): 16
Weight change (Mus musculus [3]): -1%
Survival days (Mus musculus [4]): 19
Activity (Mus musculus [5]): 88%
Activity (Mus musculus [6]): 138%
Survival days (Mus musculus [7]): 13
Activity (Mus musculus [8]): -8%
ID50 [9]: 63 nM
Survival days (Mus musculus [10]): 16
Activity (Mus musculus [11]): 100%
Survival days (Mus musculus [12]): 15
Survival days (Mus musculus [13]): 13

Nc1nc(N)c2nc(CNc3ccc(C(=O)N[C@@H](CCC(=O)O)C(=O)O)cc3)cnc2n1 [AMINOPTERIN]
Weight change (Mus musculus [14]): -12%
IC50 (L1210): 3.1 nM
Survival days (Mus musculus [15]): 12
Survival days (Mus musculus [16]): 12
Activity (Mus musculus [17]): 138%
ID50 [9]: 40 nM
Weight change (Mus musculus [18]): 1%
Weight change (Mus musculus [19]): 3%
Activity (Mus musculus [20]): 50%
Survival days (Mus musculus [21]): 19
Survival days (Mus musculus [22]): 14
Activity (Mus musculus [23]): 75%
Survival days (Mus musculus [24]): 11

Nc1nc(N)c2nc(CNc3ccc(C(=O)NC(CS(=O)(=O)O)C(=O)O)cc3)cnc2n1 (stereo unspecified)
Weight change (Mus musculus [25]): 2%
Survival days (Mus musculus [26]): 13
IC50 (L1210): 44 nM
Activity (Mus musculus [27]): 62%
ID50 [9]: 65 nM
Survival days (Mus musculus [28]): 13
Activity (Mus musculus [29]): 88%
Activity (Mus musculus [30]): 62%
Activity (Mus musculus [31]): 2%
Survival days (Mus musculus [32]): 13
Survival days (Mus musculus [33]): 12
Weight change (Mus musculus [34]): 0%
Survival days (Mus musculus [35]): 17
Survival days (Mus musculus [36]): 15
